In ChEMBL document CHEMBL3351833, “Synthesis and Biological Evaluation of Pyrazolo[1,5-a]pyrimidine Compounds as Potent and Selective Pim-1 Inhibitors” (ACS Med Chem Lett, 2015):

What was measured:
[1] = molecular target: Serine/threonine-protein kinase pim-2 (Homo sapiens, UniProt Q9P1W9); assay: Inhibition of Pim2 (unknown origin) using luciferase-luciferin based ATP detection reagent by Kinase-Glo assay; settings: read-out: IC50
[2] = molecular target: T1, Serine/threonine-protein kinase pim-1 (Homo sapiens, UniProt P11309); assay: Inhibition of Pim1 (unknown origin) using luciferase-luciferin based ATP detection reagent by Kinase-Glo assay; settings: read-out: IC50
Target sequence in this assay (P11309 whole entry): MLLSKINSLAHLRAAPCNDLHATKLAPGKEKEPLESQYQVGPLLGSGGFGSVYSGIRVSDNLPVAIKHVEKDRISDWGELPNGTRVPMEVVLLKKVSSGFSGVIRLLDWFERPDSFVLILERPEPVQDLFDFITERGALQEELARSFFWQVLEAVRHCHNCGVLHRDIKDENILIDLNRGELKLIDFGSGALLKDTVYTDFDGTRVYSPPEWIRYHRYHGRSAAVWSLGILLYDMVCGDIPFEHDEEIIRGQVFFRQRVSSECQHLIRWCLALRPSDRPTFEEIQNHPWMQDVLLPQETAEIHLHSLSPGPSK

[3] = molecular target: T2, Receptor-type tyrosine-protein kinase FLT3 (Homo sapiens, UniProt P36888); assay: Inhibition of human Flt3 (unknown origin)
T2 sequence (P36888 whole entry): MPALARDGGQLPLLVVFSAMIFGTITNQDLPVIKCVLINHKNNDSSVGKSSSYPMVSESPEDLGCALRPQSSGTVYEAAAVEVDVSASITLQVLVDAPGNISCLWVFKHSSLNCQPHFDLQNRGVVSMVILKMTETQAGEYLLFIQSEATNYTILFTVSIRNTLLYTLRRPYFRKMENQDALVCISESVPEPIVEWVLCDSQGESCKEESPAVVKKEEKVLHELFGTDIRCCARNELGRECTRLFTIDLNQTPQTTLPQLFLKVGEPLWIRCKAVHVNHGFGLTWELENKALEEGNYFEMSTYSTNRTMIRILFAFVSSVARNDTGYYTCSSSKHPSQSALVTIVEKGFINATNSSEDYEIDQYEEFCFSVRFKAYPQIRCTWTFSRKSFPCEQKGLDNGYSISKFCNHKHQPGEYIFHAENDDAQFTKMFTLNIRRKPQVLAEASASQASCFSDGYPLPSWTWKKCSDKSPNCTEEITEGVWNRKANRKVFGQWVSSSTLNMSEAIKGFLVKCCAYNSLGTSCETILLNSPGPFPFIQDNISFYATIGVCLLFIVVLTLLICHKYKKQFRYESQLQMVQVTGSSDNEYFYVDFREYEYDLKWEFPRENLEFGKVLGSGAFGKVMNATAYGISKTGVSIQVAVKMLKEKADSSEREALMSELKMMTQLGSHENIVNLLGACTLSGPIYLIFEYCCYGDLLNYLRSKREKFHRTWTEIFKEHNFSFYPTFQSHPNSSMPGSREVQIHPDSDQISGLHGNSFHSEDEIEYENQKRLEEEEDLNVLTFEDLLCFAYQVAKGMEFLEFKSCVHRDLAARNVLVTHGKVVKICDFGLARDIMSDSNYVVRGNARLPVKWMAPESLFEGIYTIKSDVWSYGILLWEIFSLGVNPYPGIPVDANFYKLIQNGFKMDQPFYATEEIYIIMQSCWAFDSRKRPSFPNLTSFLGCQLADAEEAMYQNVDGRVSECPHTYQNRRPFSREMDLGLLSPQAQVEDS

[4] = molecular target: BDNF/NT-3 growth factors receptor (Homo sapiens) (UniProt Q16620); assay: Inhibition of TRKB (unknown origin) at 1 uM
[5] = molecular target: Tyrosine-protein kinase Yes (Homo sapiens) (UniProt P07947); assay: Inhibition of YES1 (unknown origin) at 1 uM
[6] = molecular target: NT-3 growth factor receptor (Homo sapiens) (UniProt Q16288); assay: Inhibition of TRKC (unknown origin) at 1 uM
[7] = molecular target: T3, Muscle, skeletal receptor tyrosine-protein kinase (Homo sapiens) (UniProt O15146); assay: Inhibition of MUSK (unknown origin) at 1 uM
T3 sequence (whole entry): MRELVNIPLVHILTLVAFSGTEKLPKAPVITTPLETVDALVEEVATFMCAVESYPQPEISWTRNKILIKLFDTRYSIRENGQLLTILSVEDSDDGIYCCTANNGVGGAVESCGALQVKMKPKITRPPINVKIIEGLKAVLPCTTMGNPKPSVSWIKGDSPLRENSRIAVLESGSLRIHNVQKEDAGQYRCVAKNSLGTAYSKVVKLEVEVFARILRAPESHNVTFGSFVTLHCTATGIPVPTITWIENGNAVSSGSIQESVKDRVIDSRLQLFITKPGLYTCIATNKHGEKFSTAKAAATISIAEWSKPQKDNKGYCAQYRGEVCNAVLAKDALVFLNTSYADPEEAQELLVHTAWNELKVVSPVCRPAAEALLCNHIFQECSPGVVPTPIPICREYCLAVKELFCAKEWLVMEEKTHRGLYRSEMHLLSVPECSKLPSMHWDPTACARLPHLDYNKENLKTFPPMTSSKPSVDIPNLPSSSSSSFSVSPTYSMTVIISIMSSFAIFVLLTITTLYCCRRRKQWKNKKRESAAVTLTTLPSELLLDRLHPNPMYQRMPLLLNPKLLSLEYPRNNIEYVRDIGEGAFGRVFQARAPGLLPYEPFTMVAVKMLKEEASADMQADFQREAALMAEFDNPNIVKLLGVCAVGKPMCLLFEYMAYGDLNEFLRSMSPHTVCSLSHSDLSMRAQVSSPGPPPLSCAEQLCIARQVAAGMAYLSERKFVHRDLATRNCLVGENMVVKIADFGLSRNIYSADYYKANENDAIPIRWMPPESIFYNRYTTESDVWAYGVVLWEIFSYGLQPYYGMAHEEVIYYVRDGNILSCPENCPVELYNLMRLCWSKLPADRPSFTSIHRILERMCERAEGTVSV

[8] = Growth inhibition of human UM-UC-3 cells after 24 hrs by Clonogenic cell survival assay; assay type: functional, cell-based; settings: UMUC3, 24 h
Summary of the method: (§1)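 Two-dimensional colony formation (clonogenic survival) of human UM-UC-3 bladder carcinoma and HSC-3 oral squamous carcinoma cells, assessing the cytostatic effect on colony growth.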

[9] = molecular target: Tyrosine-protein kinase Lck (Homo sapiens) (UniProt P06239); assay: Inhibition of LCK (unknown origin) at 1 uM
[10] = molecular target: Macrophage colony-stimulating factor 1 receptor (Homo sapiens) (UniProt P07333); assay: Inhibition of FMS (unknown origin) at 1 uM
[11] = molecular target: T4, Homeodomain-interacting protein kinase 4 (Homo sapiens) (UniProt Q8NE63); assay: Inhibition of HIPK4 (unknown origin) at 1 uM
T4 sequence (whole entry): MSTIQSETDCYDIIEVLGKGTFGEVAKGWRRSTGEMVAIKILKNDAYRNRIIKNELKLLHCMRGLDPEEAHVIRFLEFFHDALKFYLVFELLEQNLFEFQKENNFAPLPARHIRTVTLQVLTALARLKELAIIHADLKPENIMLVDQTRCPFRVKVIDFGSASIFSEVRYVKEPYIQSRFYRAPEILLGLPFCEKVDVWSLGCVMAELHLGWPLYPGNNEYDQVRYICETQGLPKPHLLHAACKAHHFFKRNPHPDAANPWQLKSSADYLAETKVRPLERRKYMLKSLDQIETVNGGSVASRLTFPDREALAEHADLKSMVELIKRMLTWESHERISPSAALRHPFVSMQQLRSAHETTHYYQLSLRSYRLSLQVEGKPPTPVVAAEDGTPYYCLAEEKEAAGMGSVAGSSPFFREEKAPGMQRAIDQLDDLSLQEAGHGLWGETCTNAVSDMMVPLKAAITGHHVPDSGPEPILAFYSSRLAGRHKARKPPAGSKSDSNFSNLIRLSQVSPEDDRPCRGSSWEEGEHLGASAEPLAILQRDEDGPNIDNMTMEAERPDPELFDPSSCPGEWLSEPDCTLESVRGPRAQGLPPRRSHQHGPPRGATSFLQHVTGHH

[12] = molecular target: Tyrosine-protein kinase Fyn (Homo sapiens) (UniProt P06241); assay: Inhibition of FYN (unknown origin) at 1 uM
[13] = molecular target: Voltage-gated inwardly rectifying potassium channel KCNH2 (Homo sapiens, UniProt Q12809); assay: Inhibition of human ERG expressed in CHO cells by automated patch clamp method; assay type: cell-based
[14] = Growth inhibition of human HSC3 cells after 24 hrs by Clonogenic cell survival assay; assay type: functional, cell-based; settings: HSC-3, 24 h; summary of the method: as §1
[15] = molecular target: Homeodomain-interacting protein kinase 2 (Homo sapiens) (UniProt Q9H2X6); assay: Inhibition of HIPK2 (unknown origin) at 1 uM
[16] = molecular target: Proto-oncogene tyrosine-protein kinase Src (Homo sapiens) (UniProt P12931); assay: Inhibition of c-Src (unknown origin) at 1 uM
[17] = molecular target: Receptor-type tyrosine-protein kinase FLT3 (Homo sapiens) (UniProt P36888); settings: 1 uM
[18] = molecular target: Casein kinase II subunit alpha (Homo sapiens) (UniProt P68400); assay: Inhibition of CK2a (unknown origin) at 1 uM
[19] = molecular target: T5, Serine/threonine-protein kinase haspin (Homo sapiens) (UniProt Q8TF76); assay: Inhibition of Haspin (unknown origin) at 1 uM
T5 sequence (whole entry): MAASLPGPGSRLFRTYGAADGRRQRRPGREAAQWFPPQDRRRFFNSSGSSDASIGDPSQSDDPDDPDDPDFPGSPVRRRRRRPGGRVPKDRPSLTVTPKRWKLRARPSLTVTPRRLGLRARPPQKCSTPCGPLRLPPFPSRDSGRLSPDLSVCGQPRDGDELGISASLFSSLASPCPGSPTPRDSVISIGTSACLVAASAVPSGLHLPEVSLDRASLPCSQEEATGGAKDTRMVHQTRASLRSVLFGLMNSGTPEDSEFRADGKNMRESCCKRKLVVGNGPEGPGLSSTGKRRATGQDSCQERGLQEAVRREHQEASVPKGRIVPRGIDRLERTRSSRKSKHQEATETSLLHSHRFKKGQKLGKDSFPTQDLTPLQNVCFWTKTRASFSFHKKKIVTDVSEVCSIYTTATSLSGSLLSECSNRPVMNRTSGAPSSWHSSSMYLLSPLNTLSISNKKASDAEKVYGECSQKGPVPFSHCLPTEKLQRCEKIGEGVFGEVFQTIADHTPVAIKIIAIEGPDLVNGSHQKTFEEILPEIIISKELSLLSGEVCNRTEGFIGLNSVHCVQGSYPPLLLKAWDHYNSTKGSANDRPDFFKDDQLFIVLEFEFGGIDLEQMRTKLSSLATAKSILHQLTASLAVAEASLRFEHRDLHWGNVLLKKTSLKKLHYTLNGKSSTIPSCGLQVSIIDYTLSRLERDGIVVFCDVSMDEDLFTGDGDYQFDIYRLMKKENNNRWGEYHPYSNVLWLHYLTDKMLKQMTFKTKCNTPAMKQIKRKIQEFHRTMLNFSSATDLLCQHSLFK

[20] = molecular target: High affinity nerve growth factor receptor (Homo sapiens) (UniProt P04629); assay: Inhibition of TRKA (unknown origin) at 1 uM
[21] = molecular target: T1, Serine/threonine-protein kinase pim-1; assay: Inhibition of Pim1 (unknown origin) using luciferase-luciferin based ATP detection reagent at 1 uM by Kinase-Glo assay
Target sequence in this assay (P11309 whole entry, looked up): as the sequence (P11309 whole entry) above

[22] = molecular target: Tyrosine-protein kinase JAK2 (Homo sapiens) (UniProt O60674); assay: Inhibition of JAK2 (unknown origin) at 1 uM
Tyrosine-protein kinase JAK2 (Homo sapiens), sequence (O60674 whole entry): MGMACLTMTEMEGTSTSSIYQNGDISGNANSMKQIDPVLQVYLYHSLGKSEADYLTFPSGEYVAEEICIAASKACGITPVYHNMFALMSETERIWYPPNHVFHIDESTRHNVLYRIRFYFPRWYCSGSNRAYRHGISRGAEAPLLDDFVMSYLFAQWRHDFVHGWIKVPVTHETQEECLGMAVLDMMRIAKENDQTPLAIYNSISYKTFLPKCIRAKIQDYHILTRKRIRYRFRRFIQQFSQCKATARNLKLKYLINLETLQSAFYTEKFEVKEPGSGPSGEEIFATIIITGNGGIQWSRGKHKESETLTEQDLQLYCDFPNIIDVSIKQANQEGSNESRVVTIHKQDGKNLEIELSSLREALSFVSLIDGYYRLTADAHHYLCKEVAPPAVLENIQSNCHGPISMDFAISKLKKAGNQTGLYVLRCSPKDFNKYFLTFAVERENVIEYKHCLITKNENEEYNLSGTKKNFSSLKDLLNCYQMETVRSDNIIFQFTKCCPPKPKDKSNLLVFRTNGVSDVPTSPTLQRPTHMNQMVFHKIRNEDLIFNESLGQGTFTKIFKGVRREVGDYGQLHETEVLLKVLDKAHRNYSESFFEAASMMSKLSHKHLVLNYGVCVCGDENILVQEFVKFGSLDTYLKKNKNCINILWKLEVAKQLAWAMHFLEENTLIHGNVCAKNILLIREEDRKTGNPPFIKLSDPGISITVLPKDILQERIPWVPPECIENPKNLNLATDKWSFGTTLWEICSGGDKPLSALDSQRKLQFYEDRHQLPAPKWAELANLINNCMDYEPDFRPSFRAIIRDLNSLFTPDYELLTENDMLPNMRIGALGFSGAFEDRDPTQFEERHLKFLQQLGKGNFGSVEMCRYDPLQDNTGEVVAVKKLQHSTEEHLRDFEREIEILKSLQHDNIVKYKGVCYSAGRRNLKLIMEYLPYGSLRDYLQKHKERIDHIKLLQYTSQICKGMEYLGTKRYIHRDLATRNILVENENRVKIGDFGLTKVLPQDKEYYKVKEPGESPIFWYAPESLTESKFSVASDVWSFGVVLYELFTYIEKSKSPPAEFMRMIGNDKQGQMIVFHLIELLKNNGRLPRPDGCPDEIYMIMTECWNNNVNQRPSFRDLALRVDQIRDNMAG

Serine/threonine-protein kinase pim-2, sequence (Q9P1W9 whole entry): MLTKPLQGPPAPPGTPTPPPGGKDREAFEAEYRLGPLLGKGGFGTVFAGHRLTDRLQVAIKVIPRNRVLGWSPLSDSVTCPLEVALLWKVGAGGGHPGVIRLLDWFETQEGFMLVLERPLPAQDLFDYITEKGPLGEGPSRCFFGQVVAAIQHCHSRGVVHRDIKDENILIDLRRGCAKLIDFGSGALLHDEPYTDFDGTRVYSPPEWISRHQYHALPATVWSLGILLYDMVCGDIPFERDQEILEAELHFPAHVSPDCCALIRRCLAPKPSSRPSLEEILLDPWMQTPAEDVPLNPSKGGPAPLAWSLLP
Voltage-gated inwardly rectifying potassium channel KCNH2, sequence (Q12809 whole entry): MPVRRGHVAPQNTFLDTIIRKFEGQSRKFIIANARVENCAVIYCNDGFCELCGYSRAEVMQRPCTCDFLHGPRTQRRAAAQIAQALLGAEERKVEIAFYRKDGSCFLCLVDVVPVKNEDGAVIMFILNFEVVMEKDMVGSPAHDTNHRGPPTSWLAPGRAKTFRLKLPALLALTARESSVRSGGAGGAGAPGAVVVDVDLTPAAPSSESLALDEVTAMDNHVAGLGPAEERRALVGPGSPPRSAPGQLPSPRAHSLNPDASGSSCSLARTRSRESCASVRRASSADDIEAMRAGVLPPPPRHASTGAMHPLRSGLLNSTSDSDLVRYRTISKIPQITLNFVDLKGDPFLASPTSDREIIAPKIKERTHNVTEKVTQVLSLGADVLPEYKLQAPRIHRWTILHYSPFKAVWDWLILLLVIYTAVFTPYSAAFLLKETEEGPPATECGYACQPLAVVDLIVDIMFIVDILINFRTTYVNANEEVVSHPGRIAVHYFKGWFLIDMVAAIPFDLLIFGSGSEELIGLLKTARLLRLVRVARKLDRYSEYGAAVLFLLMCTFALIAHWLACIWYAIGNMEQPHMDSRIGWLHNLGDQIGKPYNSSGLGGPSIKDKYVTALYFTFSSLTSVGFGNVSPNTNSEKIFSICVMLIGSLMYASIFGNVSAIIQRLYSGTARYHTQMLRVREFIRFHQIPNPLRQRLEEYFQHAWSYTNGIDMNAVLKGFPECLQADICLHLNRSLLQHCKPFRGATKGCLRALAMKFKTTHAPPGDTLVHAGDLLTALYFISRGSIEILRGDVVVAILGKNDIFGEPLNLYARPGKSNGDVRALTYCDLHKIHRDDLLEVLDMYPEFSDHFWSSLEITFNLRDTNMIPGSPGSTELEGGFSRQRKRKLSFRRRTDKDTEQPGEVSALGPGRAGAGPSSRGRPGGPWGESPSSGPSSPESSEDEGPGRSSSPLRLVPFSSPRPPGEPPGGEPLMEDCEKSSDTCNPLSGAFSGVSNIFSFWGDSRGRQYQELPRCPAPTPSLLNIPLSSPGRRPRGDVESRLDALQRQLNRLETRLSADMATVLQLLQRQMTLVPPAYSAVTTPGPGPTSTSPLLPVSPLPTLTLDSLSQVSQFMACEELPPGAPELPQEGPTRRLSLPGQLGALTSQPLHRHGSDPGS
Homeodomain-interacting protein kinase 2 (Homo sapiens), sequence (Q9H2X6 whole entry, looked up): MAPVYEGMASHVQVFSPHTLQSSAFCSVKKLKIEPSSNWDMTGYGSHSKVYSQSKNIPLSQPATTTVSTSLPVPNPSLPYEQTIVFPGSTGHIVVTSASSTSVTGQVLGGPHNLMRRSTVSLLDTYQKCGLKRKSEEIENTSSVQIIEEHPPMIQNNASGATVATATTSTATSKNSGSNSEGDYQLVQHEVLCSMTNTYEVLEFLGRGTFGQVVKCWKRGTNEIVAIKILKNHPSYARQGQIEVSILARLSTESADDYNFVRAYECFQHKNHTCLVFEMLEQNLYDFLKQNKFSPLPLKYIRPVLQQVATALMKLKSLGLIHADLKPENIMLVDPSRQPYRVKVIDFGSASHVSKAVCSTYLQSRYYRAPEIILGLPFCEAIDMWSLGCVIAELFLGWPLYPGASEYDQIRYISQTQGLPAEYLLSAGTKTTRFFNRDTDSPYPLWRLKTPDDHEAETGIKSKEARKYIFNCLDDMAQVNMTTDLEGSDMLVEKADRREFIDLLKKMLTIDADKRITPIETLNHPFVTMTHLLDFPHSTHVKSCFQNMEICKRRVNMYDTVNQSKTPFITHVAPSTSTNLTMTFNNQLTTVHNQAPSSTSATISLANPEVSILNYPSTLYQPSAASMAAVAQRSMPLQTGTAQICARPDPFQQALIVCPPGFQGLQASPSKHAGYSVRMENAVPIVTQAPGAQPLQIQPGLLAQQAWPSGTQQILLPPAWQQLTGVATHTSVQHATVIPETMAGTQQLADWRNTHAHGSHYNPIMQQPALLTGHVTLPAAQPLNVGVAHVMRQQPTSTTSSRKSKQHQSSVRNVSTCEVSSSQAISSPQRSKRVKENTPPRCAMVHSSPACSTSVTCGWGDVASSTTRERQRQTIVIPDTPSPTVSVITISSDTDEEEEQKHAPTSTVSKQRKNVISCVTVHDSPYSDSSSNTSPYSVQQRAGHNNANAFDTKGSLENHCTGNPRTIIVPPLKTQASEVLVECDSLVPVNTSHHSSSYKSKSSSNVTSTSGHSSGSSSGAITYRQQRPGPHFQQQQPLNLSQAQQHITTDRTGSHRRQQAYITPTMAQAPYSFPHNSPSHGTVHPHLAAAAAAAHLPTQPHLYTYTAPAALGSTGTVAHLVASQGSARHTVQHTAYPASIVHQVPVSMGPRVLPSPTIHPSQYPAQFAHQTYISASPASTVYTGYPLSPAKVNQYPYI
Proto-oncogene tyrosine-protein kinase Src (Homo sapiens), sequence (P12931 2-536 limits assumed): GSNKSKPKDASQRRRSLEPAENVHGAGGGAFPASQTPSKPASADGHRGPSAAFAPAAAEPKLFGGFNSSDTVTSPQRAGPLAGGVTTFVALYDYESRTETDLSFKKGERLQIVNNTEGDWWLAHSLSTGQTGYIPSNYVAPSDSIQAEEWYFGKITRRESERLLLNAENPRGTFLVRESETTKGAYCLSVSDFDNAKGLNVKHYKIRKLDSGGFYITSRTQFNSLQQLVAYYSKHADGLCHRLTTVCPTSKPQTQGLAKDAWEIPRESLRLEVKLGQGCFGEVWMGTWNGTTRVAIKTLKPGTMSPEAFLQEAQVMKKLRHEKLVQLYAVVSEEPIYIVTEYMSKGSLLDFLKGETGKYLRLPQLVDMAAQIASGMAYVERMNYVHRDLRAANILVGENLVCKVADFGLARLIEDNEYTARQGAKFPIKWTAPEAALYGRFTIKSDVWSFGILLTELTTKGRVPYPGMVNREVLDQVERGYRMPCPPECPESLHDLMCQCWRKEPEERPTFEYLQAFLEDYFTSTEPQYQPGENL

CO[C@H]1CC[C@H](Nc2ccn3ncc(-c4cccc(Cl)c4)c3n2)CC1
IC50 [1]: 1020 nM

FC(F)(F)Oc1cccc(-c2cnn3ccc(NCC4CCOCC4)nc23)c1
IC50 [2]: 633 nM
IC50 [1]: 3730 nM

C[C@]1(O)CC[C@H](Nc2ccn3ncc(-c4cccc(Cl)c4)c3n2)CC1
IC50 [1]: 1260 nM

O[C@H]1CC[C@H](Nc2ccn3ncc(-c4cccc(C(F)(F)F)c4)c3n2)CC1
IC50 [3]: 53 nM
IC50 [1]: 282 nM

CO[C@H]1CC[C@H](Nc2ccn3ncc(-c4cccc(C(F)(F)F)c4)c3n2)CC1
IC50 [1]: 4660 nM

CC(C)(O)[C@H]1CC[C@H](Nc2ccn3ncc(-c4cccc(Cl)c4)c3n2)CC1
inhibition [4]: > 90%
inhibition [5]: > 50%
inhibition [6]: 96%
inhibition [7]: > 80%
EC50 [8]: 914 nM
inhibition [9]: > 80%
inhibition [10]: > 50%
IC50 [3]: 125 nM
inhibition [11]: > 80%
inhibition [12]: > 50%
IC50 [13]: > 30000 nM
EC50 [14]: 600 nM
inhibition [15]: > 50%
inhibition [16]: > 50%
inhibition [17]: > 90%
inhibition [18]: > 50%
inhibition [19]: > 80%
IC50 [1]: 228 nM
inhibition [20]: > 80%
inhibition [21]: > 98%
inhibition [22]: > 50%

N[C@H]1CC[C@H](Nc2ccn3ncc(-c4cccc(Cl)c4)c3n2)CC1
IC50 [1]: 732 nM

CC(C)(O)[C@H]1CC[C@H](Nc2ccn3ncc(-c4cccc(C(F)(F)F)c4)c3n2)CC1
IC50 [3]: 271 nM
IC50 [13]: > 30000 nM
IC50 [1]: 525 nM

O[C@H]1CC[C@H](Nc2ccn3ncc(-c4cccc(Cl)c4)c3n2)CC1
IC50 [1]: 506 nM

Clc1cccc(-c2cnn3ccc(NCC4CCOCC4)nc23)c1
IC50 [1]: 1640 nM

N[C@H]1CCCN(c2ccn3ncc(-c4cccc(Cl)c4)c3n2)C1
IC50 [1]: 2000 nM

O=S1(=O)CCC(CNc2ccn3ncc(-c4cccc(OC(F)(F)F)c4)c3n2)CC1
IC50 [1]: 8160 nM

O=S1(=O)CCC(CNc2ccn3ncc(-c4cccc(C(F)(F)F)c4)c3n2)CC1
IC50 [1]: 6020 nM
